System: MS2 coat protein
Experiment: apparent Kd, MS2 coat protein; higher = weaker binding; RNA-MaP array; FMN 200 µM where present
Outline: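 SNAP-549-labelled MS2 coat protein, doubled from 0.7 or 1.5 nM to 3 µM, was titrated over designs transcribed by stalled E. coli RNA polymerase on Illumina sequencing-chip clusters. Titrations were run without and then with constant ligand in 100 mM Tris-HCl pH 7.5, 80 mM KCl, 4 mM MgCl2, BSA, DTT, yeast tRNA and Tween-20. The apparent Kd is the median of filtered per-cluster fits to green signal normalised to red-channel RNA signal and control-cluster median Fmax.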

[1] = designed as: OFF switch for flavin mononucleotide, no ligand
[2] = ligand present: flavin mononucleotide, designed as: OFF switch for flavin mononucleotide
[3] = designed as: ON switch for flavin mononucleotide, no ligand
[4] = ligand present: flavin mononucleotide, designed as: ON switch for flavin mononucleotide

Sequence | apparent Kd [1] | apparent Kd [2] | apparent Kd [3] | apparent Kd [4]
UUAAAUCAUGUAGGAUAUGCAUGGCGAAGCUACGCAGAAGGACAUGAGGAUCACCCAUGUGCUAGCUACCGGAGACGGUGGCAA | 57.7 nM | 195 nM | – | –
CUGUUUUUCGCAGGAUAUGCUCCUCCUUUAUUUGCAGAAGGGCGUUAAACAUGAGGAUCACCCAUGUAUGGUAAUGACUUUUUC | 20.6 nM | 67.8 nM | – | –
GCACAUGGCAUAGGAUAUAGAAGUAUACAUUAUAUAGGUAGUGUCACAACACUAGAAGGAUGAAACAUGAGGAUCACCCAUGUA | – | – | 16.2 nM | 12.3 nM
CCUAAGGACACAGGAUAUAGCGUGGUGGGUGGGCUCCAACGACGAGCGGCGCUAGAAGGGUGACCACAUGAGGAUCACCCAUGU | – | – | 668 nM | 205 nM
AUAGGGACCUCGCAAUGUUUACAUGAGGAUCACCCAUGUAAGAGAAGGGUCCAGUCAUCUCCUGGAUAGGAUAUCUUACCGUUA | 5.21 nM | 6.44 nM | – | –
CACGCAUGUGGAGGAUAUGCAGUUAACAUAAGCGCAGAAGGCCACAUGAGGAUCACCCAUGUCCAGCAUUAGCUGAUGUUGAUC | 385 nM | 195 nM | – | –
GCGAUUUUGUAAGGAUAUAUACGAGUUUCAAGUGUAGAAGGUACUUACAUGAGGAUCACCCAUGUAUACAUGGAUAAUAGUCGC | – | – | 269 nM | 136 nM
GGCGGCGCGGGCCACCGCAGAACCAGAAGGACAUGAGGAUCACCCAUGUAACAAAACAGGGCGGUGUAGGAUAUGGCAGACCCG | 14.5 nM | 29.7 nM | – | –
CGUGUGUCAGGAUAUUAGUAGUGUGUGGAUACAUAUAUUGCUGAGAAGGGACAUGAGGAUCACCCAUGUAUACG | 46.9 nM | 169 nM | – | –
AGCUGGUGACAGCAUCGAGCAAAACAUGAGGAUCACCCAUGUAGAAGGCUGUACGGUUACCGUACAGAGGAUAUACAUAGCUCG | 7.15 nM | 10 nM | – | –
UUGGAGUACGUAGGAUAUGUAGGAUAUUCCUACAUGAGGAUCACCCAUGUUUACAUGGAAGAAGGACAGAAGGACGUGCUCCAU | – | – | 1120 nM | 14.7 nM
AACAGACAUGAGGAUCACCCAUGUGAAAACGUACAAGGAUAUGUGUGGAAACCGUACUAUACAGAAGGUGUCUGUC | – | – | 41.3 nM | 72.5 nM
AUUUUGCGAGGAUAUACAUGAGGAUCACCCAUGUACGCUCAGCAGGGUGAAGGCUCUUGUAGAAGGCGUUCUGA | 88.2 nM | 45.8 nM | – | –
CGGGUGGUCCUCCGGGAUUGGACACAGGAUAUCCGCGAAAACAUGAGGAUCACCCAUGUAUAUGAGGAGAAGGGUGGACGAAGA | – | – | 56.2 nM | 15.6 nM
CGUUAAUCCUAGGAUAUGCUAGACGAAAGUCUAGCAGAAGGAGGAACAUGAGGAUCACCCAUGUGUCCUAAACG | 16.8 nM | 26.7 nM | – | –
ACUAAUUAGUGAGGAUAUACAUAAUUUAUAACUGUAGAAGGCACAAACCUCAAUACAUGAGGAUCACCCAUGUGGUAUAUAAAU | 244 nM | 434 nM | – | –
ACAUACAUUCGAGGAUAUCGGUGAUUUAUUUUACGAGAAGGCGAUUUAAGAUUUAUUAUUUUAGACAUGAGGAUCACCCAUGUA | – | – | 27.7 nM | 24.5 nM
GGACAUUUACAGAAGGGCAAGCUCGAAAGAGGAGAAAGAGAACGAGCUUGCAGGAUAUGUUGAACAUGAGGAUCACCCAUGUCU | – | – | 9.75 nM | 7.69 nM
ACCAUUUACUAAUCCUCUAUACAUGAGGAUCACCCAUGUUUUGAGGAUAUCAUCGUUCGCCGCGUUGAGAAGGCAAAACAUUCG | 18.7 nM | 52.9 nM | – | –
AAAAAACAUGAGGAUCACCCAUGUGAGGAUAUCCUGGUUGAAAAAAAAAAAACAACCAGGAGAAGGCACAAAAA | 88.4 nM | 132 nM | – | –
CCCGGUCGAGCAGGAUAUAGACCGCGUGCAUUUCCCUCAGAUUGAGACAUGAGGAUCACCCAUGUCUAGAAGGGUUCACCGAAA | 5.83 nM | 6.93 nM | – | –

From the EternaBench riboswitch data
